The full list was thinned out, with hits kept by preference.
Avidin bead fluor = avidin bead compound fluorescence profile. AID 1775. Avidin beads, compound fluorescence 488/530 nm, flow cytometry; stronger effect = higher value. hit rate 0.38% among 220,000. fluorescence (KMESF) at 10 µM; in the data active = fluorescence above about 47
PKD1 kinase inh = blocks activity of human protein kinase D1 | inhibition, % (no concentration beside the values) | AID 797 | Q15139 | hit rate 0.056% among 200,000 | PKD1 kinase fluorescence polarization assay
Target sequence (Q15139 whole entry, looked up): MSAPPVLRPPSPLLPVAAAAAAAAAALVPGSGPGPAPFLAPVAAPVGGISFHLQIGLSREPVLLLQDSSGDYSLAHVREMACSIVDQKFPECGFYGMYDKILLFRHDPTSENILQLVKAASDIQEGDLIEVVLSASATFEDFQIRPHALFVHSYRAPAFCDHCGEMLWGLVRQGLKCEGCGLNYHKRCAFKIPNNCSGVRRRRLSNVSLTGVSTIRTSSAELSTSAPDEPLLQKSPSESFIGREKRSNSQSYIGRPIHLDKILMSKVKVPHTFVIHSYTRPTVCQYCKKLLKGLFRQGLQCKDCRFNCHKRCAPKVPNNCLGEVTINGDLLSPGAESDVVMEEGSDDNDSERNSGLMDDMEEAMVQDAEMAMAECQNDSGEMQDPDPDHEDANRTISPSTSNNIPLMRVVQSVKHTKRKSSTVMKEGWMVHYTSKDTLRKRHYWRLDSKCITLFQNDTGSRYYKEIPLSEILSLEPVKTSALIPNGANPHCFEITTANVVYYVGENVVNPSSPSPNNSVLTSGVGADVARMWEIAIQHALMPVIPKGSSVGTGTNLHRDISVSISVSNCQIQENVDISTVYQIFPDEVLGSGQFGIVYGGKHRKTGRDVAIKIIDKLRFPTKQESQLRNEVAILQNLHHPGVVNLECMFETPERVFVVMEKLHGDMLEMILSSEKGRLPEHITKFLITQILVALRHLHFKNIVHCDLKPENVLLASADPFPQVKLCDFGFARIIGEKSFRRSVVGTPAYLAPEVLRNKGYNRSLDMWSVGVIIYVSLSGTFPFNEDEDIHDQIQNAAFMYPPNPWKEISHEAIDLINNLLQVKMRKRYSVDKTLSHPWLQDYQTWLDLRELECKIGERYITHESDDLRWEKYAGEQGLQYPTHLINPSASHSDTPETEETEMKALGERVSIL
ABCB1 block = inhibitors of human ABCB1 transporter, ABCG2 counter-screen; P08183; CCRF-Adr cells, JC-1 efflux, flow cytometry; inhibition, % at 6.6 µM; hit rate 0.067% among 190,000; AID 1326; in the data active = inhibition above about 40%;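 also: higher value means more JC-1 retained so stronger ABCB1 efflux block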
GSH fluor = GSH bead compound fluorescence profile; AID 1776; hit rate 0.25% among 190,000; GSH beads flow cytometry, compound fluorescence 488/530 nm; stronger effect = higher value; fluorescence (KMESF) at 10 µM; in the data active = fluorescence above about 89;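 also: glutathione beads carrying GST-tagged Bcl family fusion proteins plus one bare bead set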
L major viab = reduces viability of Leishmania major promastigotes; hit rate 9% among 200,000; resazurin fluorescence viability; inhibition, % at 10 µM;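 also: promastigotes grown with compound for 44 hours at 28 °C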
ABCG2 block = blocks JC-1 efflux by human ABCG2 transporter. AID 1325. IgMXP3 cells, flow cytometry. hit rate 0.1% among 190,000. inhibition, % at 6.6 µM. Q9UNQ0;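 active = inhibition above 80%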
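material = IgMXP3 (ABCG2) plus far-red-tagged CCRF-Adr (ABCB1) cells | amount = 3 million cells/mL, equal mix of both lines | also added = JC-1 transporter substrate | dosing = one concentration, 6.6 µM final | schedule = 10 min at 25 °C | measured by = flow cytometric JC-1 green MFI at 530 nm | read-out basis = percent efflux inhibition, scaled nicardipine 100% to DMSO 0%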
Each line names hits and unclear results; the compound was inactive in the other large screens. Rule as the data show it, unless noted: active = inhibition above about 50%; inactive = the rest.

Cc1cc2nc(C3CCCN(C(=S)Nc4ccccc4C)C3)[nH]c2cc1C (centres undefined)	none
COc1ccc(C(=O)N/N=C(\C)CC(=O)Nc2cccc(C(F)(F)F)c2)cc1	Avidin bead fluor 69 (no result: PKD1 kinase inh, ABCB1 block, GSH fluor, L major viab, ABCG2 block)
CC1CCN(CCCNC(=O)c2cc3c(Cl)nc4ccccc4c3s2)CC1	L major viab 100
O=C1c2ccccc2-n2c1nc1ccccc1c2=O	L major viab 100
COc1ccc(C(=O)N2CCOCC2)cc1S(=O)(=O)N1CCCc2ccccc21	none
CCO[C@H]1OC(C(=O)N2CCN(Cc3ccc4c(c3)OCO4)CC2)=C[C@@H](c2csc3ccccc23)[C@@H]1CCCO	L major viab 73.8
CCCCOc1ccc(CN2CCC(O)CC2)cc1	L major viab 90.7
Cc1ccc2c(c1)C(O)(CC(=O)/C=C/C=C/c1ccccc1)C(=O)N2 (centres undefined)	none
Cc1cccc(N2CCN(S(=O)(=O)c3cccc4nonc34)CC2)c1C	none
Cc1c(/C=N\NC(=O)c2csc3ccccc23)cnn1C	Avidin bead fluor 54
COc1c(Cl)cnn(-c2ccc(C)cc2)c1=O	none
CCCCNC(=O)CCn1c(=O)c2ccccc2n(Cc2ccccc2C)c1=O	none
CCCCNC(=O)COC(=O)c1cc2c(C)nn(-c3ccccc3)c2s1	none
CCOC(=O)C1CCCN(CCC(=O)Nc2ccc(C)c(C)c2)C1 (centres undefined)	none
O=C(Cn1c(-c2cscn2)nc2ccccc21)Nc1ccccc1F	Avidin bead fluor 50
O=C1C(Nc2cccc(O)c2)=C(N2CCCCC2)C(=O)c2ccccc21	L major viab 98
COCC(C)n1c(SCC(=O)N2CCc3ccccc3C2)nc2ccccc2c1=O (centres undefined)	L major viab 90.5
CCn1c2ccccc2c2cc(NC(=O)CSc3nnc(-c4ccc(OC)c(OC)c4)n3N)ccc21	L major viab 94.9
Cc1oc2c(CN3CCCC3)c(O)ccc2c(=O)c1-c1ccc(Cl)cc1	L major viab 96.8
CCOC(=O)C1CCN(CCC(=O)Nc2ccc(F)cc2)CC1	L major viab 70
O=S(=O)(c1cccc2cccnc12)N1CCc2ccccc21	none
O=C(CCn1c(=O)[nH]c2ccccc2c1=O)NCCSCc1ccccc1	none
COc1ccc(NC(=O)CC23CC4CC(CC(C4)C2)C3)cn1	none
CC(C)(C)N/C=C(\C#N)S(=O)(=O)c1ccc(Br)cc1	none (no result: PKD1 kinase inh, ABCB1 block, GSH fluor, L major viab, ABCG2 block)
CN(C(=O)COc1cc(=O)n(C)c2ccccc12)c1ccc(Br)cc1	none
CC1=NC(C)(C)Cc2ccccc21	none
COc1ccc(C(=O)N2CCCN(C)CC2)cc1S(=O)(=O)N1CCCc2ccccc21	L major viab 55
CC1(/[N+]([O-])=C/c2ccccc2F)CCCCC1=O (centres undefined)	none
Cc1cccn2c(=O)c(/C=C(\C#N)S(=O)(=O)c3ccccc3)c(Oc3ccc(Cl)cc3)nc12	none
CCC(C)[C@H](NC(=O)NC1CCN(Cc2ccccc2)CC1)C(=O)OC (some centres undefined)	L major viab 69.7
N#Cc1c(Nc2ccccc2)sc(C(=O)C2CC2)c1N	none
COc1ccc2nc(Nc3nc(CSc4ccc(C)cc4)cc(=O)[nH]3)nc(C)c2c1	L major viab 64.9
Fc1ccccc1OCCCN1CCOCC1	L major viab 51
O=C(C1=C[C@@H](c2ccc3c(c2)OCO3)C[C@@H](OCCCCO)O1)N1CCN(Cc2ccc3c(c2)OCO3)CC1	none
CCCSc1cc(NCCOC(C)=O)c([N+](=O)[O-])c2nonc12	L major viab 67.0 (no result: ABCB1 block)
CCOC(=O)C1(Cc2ccc(Cl)cc2)CCN(C(=O)c2sc(C)nc2C)CC1	none
O=C(Nc1ccccc1C(=O)N1CCCC1)c1ccc(Cl)c([N+](=O)[O-])c1	none
C=CCSc1nc(C)c(CC(=O)OCC(C)C)c(=O)[nH]1	Avidin bead fluor 48
O=C(NCc1cccnc1)/C(=C/c1ccc(-c2ccc(Cl)cc2)o1)S(=O)(=O)c1ccccc1	L major viab 101
O=C(CSc1nc2cc(C(F)(F)F)ccc2n1Cc1ccccc1)NC1CCS(=O)(=O)C1 (centres undefined)	L major viab 96.8
Cc1ccc(/C=N/Nc2nc(C)cc(C)n2)cc1	none (no result: PKD1 kinase inh, ABCB1 block, GSH fluor, L major viab, ABCG2 block)
Cc1ccc(C2OC(=O)c3ccccc32)cc1 (centres undefined)	none (no result: ABCB1 block)
CC(=O)C1C(c2cccc(F)c2)c2c(n[nH]c2C)CC1(C)O (centres undefined)	none (no result: PKD1 kinase inh, ABCB1 block, GSH fluor, L major viab, ABCG2 block)
NNC(=O)c1sccc1OCc1ccc(F)cc1	none
Fc1ccc(Cn2c(-c3cscn3)nc3ccccc32)c(Cl)c1	none
Cc1ccc(NCC(=O)c2ccccc2)cc1Cl	none
O=C(O)c1ccc(CNCc2ccc(F)cc2)cc1	none
Cn1nc(-c2ccc(N3CCN(CCO)CC3)c([N+](=O)[O-])c2)c2ccccc2c1=O	L major viab 99
O=C(OCCN(C1=NS(=O)(=O)c2ccccc21)c1ccccc1Cl)c1ccc(Cl)cc1	none
COc1ccc(CN(C)Cc2cc(=O)n3ccsc3n2)c(OC)c1OC	none
Brc1ccccc1OCCCCCN1CCCC1	L major viab 98
C/C(=N\NC(=O)Cc1ccc(F)cc1)c1ccc(O)cc1	none
Cc1cc(C(=S)N2CCOCC2)c(C)n1-c1ccc(Cl)cc1	none
CCCOc1ccc([N+](=O)[O-])cc1C1NC(=S)NC(c2ccccc2)=C1C(=O)OCC (centres undefined)	L major viab 100
Cc1onc(-c2ccccc2Cl)c1C(=O)N1CCN(c2nc3ccccc3s2)CC1	L major viab 50.6
COc1ccc(CC2(CO)CCN(Cc3ccncc3)CC2)cc1	L major viab 89
Cc1nc([N+](=O)[O-])c(C(=O)OCc2cccc(Br)c2)n1C	none
OC(CNCC1COc2ccccc2O1)COCc1cccs1 (centres undefined)	L major viab 92
COc1ccc(NC(=O)COc2ccc(/C=N/NC(=O)c3cccnc3)cc2OC)cc1	L major viab 55.3
O=C(Cn1c(=O)n(Cc2ccco2)c(=O)c2c3c(sc21)CCCCC3)c1ccccc1	none
CO/N=C/C1CCN(c2ncc(C(F)(F)F)cc2Cl)C1=O (centres undefined)	none
CCOCCCNS(=O)(=O)c1ccc(NC(=O)c2ccc([N+](=O)[O-])cc2Cl)cc1	L major viab 74
COc1cccc(CNCCc2c[nH]c3ccccc23)c1OCc1ccc(F)cc1	L major viab 100
Clc1cnc(N/N=C/c2ccco2)c(Cl)c1	L major viab 67.3
O=[N+]([O-])c1ccccc1CNC1CCCCCC1	L major viab 83.2
CCn1c(COc2ccc(Cl)cc2)nnc1SCc1ccc(C#N)cc1	L major viab 51
CC1CCc2c(sc3nc(SCC(=O)NCc4ccco4)nc(N)c23)C1 (centres undefined)	none
COc1ccc(NC(=O)c2ccc(-c3ccccc3)cc2)cc1S(=O)(=O)N1CCOCC1	none
